Data from publication PMC11365375 (Acta Pharmaceutica Sinica. B, 2024).

What was measured:
H460^WT cells = assay: Cell proliferation assay; format: cell-based; conditions: Homo sapiens, 72 h, read-out: H460^WT (IC50, μmol/L)
Outline: (§1)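 Human NCI-H460 NSCLC cells engineered to express wild-type or R231Q DOT1L (aa 1–416) were grown in RPMI 1640 with 10% FBS. Cells were seeded in 96-well plates and exposed to a range of test compound concentrations for 72 h at 37 °C, 5% CO₂. Growth was read by CCK-8 on a plate reader, and IC50 values were derived from the dose–response.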

H460^R231Q cells = assay: Cell proliferation assay; format: cell-based, human; conditions: for IC50: Homo sapiens, 72 h, read-out: H460^R231Q (IC50, μmol/L)
Outline: as §1

[1] = tested on: DOT1L^R231Q mediated H3K79me2 level in H460^R231Q cells; assay: Quantitative Western blot analysis of H3K79me2 level in H460^R231Q cells; format: cell-based, human
Outline: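 H460^R231Q cells were treated with test compound, and histones were extracted with a total histone extraction kit; protein was quantified by BCA. Extracts were resolved on 8–15% SDS-PAGE, transferred to PVDF and probed for H3K79me2 and histone H3, with ECL/X-ray film detection. Band densities were quantified, and H3K79me2 was normalised to H3. The dimethylation index was the compound value divided by the SGC0946 (positive control) value.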

[2] = cited from earlier work
[3] = tested on: H3K27me3, H3K9me2, H3K4me1 and H3K36me2 levels; assay: WB analysis of common histone H3 modifications in H460^R231Q cells; format: cell-based, human; conditions: Fig. 7
Outline: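 H460^R231Q cells were treated with test compound alongside an SGC0946 positive control. Histone extracts (or RIPA lysates with protease/phosphatase inhibitors) were quantified by BCA, separated on 8–15% SDS-PAGE and blotted to PVDF. Blots were probed for H3K27me3, H3K9me2, H3K4me1 and H3K36me2 and detected by ECL on X-ray film. Membranes were stripped and reprobed for proteins of similar size.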

H460^WT = conditions: WT group, in vivo; cited from earlier work
DOT1L^WT = DOT1L^WT (Homo sapiens, UniProt Q8TEK3); assay: DOT1L^WT methyltransferase assay; format: biochemical
Sequence of DOT1L^WT (Q8TEK3 whole entry): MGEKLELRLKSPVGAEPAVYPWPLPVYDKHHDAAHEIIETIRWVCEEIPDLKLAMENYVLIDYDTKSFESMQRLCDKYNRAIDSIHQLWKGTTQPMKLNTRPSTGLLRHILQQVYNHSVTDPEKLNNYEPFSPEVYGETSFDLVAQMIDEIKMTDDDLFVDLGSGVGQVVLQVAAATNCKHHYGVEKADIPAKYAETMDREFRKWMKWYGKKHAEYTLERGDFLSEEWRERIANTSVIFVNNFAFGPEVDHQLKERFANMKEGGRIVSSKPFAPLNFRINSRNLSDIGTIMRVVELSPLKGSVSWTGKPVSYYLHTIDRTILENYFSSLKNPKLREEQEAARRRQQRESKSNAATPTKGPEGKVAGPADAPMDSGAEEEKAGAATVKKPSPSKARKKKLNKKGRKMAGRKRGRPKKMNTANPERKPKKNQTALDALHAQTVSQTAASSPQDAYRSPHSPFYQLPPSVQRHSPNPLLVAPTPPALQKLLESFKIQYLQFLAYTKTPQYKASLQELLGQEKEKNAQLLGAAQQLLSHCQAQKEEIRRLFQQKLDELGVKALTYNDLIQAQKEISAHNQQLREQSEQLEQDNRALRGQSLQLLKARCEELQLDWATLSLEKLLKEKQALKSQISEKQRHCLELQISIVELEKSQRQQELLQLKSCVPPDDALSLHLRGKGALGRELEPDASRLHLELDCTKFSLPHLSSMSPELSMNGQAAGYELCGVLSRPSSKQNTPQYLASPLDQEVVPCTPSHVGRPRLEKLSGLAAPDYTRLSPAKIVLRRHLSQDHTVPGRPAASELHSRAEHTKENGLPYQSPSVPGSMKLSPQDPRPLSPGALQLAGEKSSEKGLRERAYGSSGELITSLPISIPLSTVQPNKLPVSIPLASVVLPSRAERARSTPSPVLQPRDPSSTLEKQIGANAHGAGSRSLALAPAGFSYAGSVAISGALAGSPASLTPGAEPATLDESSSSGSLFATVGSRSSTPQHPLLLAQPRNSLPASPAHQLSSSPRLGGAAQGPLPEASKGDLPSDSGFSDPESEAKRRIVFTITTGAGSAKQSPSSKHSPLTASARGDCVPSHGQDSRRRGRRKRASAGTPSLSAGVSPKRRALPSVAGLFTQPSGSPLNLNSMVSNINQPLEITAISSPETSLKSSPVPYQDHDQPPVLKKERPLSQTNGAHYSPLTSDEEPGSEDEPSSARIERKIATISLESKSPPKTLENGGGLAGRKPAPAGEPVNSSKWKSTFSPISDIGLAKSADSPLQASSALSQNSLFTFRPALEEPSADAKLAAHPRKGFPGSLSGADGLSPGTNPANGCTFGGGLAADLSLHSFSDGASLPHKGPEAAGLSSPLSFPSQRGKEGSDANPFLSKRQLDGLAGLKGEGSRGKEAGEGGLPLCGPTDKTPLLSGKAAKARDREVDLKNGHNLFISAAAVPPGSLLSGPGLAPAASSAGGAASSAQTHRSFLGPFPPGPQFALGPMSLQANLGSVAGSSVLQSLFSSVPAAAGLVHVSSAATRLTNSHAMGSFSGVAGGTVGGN
Outline: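 Commercial wild-type DOT1L was preincubated with test compound, 1% DMSO vehicle or SGC0946 positive control for 15 min at 25 °C. Nucleosomes plus SAM were added for 60 min, then detection buffer for 10 min, then anti-SAH-Lumi4-Tb and SAH-d2 for 60 min, all at 25 °C. The TR-FRET 665/620 nm ratio was read. % inhibition was scaled between vehicle and positive control; dose–response in duplicate, fitted for IC50.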

H460^R231Q = conditions: R231Q group, in vivo; cited from earlier work

| IC50 (H460^R231Q cells) [µmol/L] | SMILES | also measured |
| --- | --- | --- |
| 48.8 ± 2.76 | CC(C)N(C[C@H]1O[C@@H](n2cnc3c(N)ncnc32)[C@H](O)[C@@H]1O)C1CC2CN(C(=O)Nc3ccc(Br)cc3)CC2C1 (some centres unmarked) [Compound 3] | IC50 (H460^WT cells): > 100 µmol/L |
| 96.5 ± 5.45 | CC(C)(C)C(=O)Nc1ccc2[nH]c(CN3CCC(N(CCC(=O)NCC4CCCO4)C[C@H]4O[C@@H](n5cnc6c(N)ncnc65)[C@H](O)[C@@H]4O)CC3)nc2c1 (some centres unmarked) [Compound 32] | – |
| 68.2 ± 3.03 | CC(C)N(C[C@H]1O[C@@H](n2cnc3c(N)ncnc32)[C@H](O)[C@@H]1O)C1CC2CN(Cc3c(F)cc(Br)cc3F)CC2C1 (some centres unmarked) [Compound 11] | IC50 (H460^WT cells): > 100 µmol/L |
| 94 ± 7.07 | COC(=O)CN(C[C@H]1O[C@@H](n2cnc3c(N)ncnc32)[C@H](O)[C@@H]1O)C1CCN(Cc2nc3cc(NC(=O)C(C)(C)C)ccc3[nH]2)CC1 [Compound 24] | – |
| 46.7 ± 2.69 | CC(C)(C)C(=O)Nc1ccc2nc(CN3CCC(N(CC(=O)N4CCCC4)C[C@H]4O[C@@H](n5cnc6c(N)ncnc65)[C@H](O)[C@@H]4O)CC3)[nH]c2c1 [Compound 26] | – |
| 43.1 ± 1.88 | CC1CCN(CCCN(C[C@H]2O[C@@H](n3cnc4c(N)ncnc43)[C@H](O)[C@@H]2O)C2CCN(Cc3nc4cc(NC(=O)C(C)(C)C)ccc4[nH]3)CC2)CC1 [Compound 38] | – |
| 27.6 ± 1.31 | CCN1CCN(CCCN(C[C@H]2O[C@@H](n3cnc4c(N)ncnc43)[C@H](O)[C@@H]2O)C2CCN(Cc3nc4cc(NC(=O)C(C)(C)C)ccc4[nH]3)CC2)CC1 [Compound 39] | fold decreased activity against H460^R231Q cells (H460^R231Q cells; versus 37): 4 fold |
| 70 ± 2.44 | CN(C)C(=O)CN(C[C@H]1O[C@@H](n2cnc3c(N)ncnc32)[C@H](O)[C@@H]1O)C1CCN(Cc2nc3cc(NC(=O)C(C)(C)C)ccc3[nH]2)CC1 [Compound 25] | – |
| 18.6 ± 0.94 | CC(C)(C)C(=O)Nc1ccc2[nH]c(CN3CCC(N(CCC(=O)N4CCSCC4)C[C@H]4O[C@@H](n5cnc6c(N)ncnc65)[C@H](O)[C@@H]4O)CC3)nc2c1 [Compound 35] | – |
| 77.6 ± 3.18 | CN(C[C@H]1O[C@@H](n2cnc3c(N)ncnc32)[C@H](O)[C@@H]1O)C1CC2CN(C(=O)Nc3ccc(C(C)(C)C)cc3)CC2C1 (some centres unmarked) [Compound 1] | IC50 (H460^WT cells): > 100 µmol/L |
| 82 ± 3.25 | CC(C)N(CCC1CC2CN(Cc3ccc(F)c(F)c3)CC2C1)C[C@H]1O[C@@H](n2cnc3c(N)ncnc32)[C@H](O)[C@@H]1O (some centres unmarked) [Compound 17] | – |
| > 100 | CC(C)N(CCC1CC2CN(C(=O)Nc3ccc(C(C)(C)C)cc3)CC2C1)C[C@H]1O[C@@H](n2cnc3c(N)ncnc32)[C@H](O)[C@@H]1O (some centres unmarked) [Compound 12] | – |
| 73.3 ± 3.18 | CCN(CC)CCCN(C[C@H]1O[C@@H](n2cnc3c(N)ncnc32)[C@H](O)[C@@H]1O)C1CCN(Cc2nc3ccc(NC(=O)C(C)(C)C)cc3[nH]2)CC1 [Compound 42] | – |
| 73 ± 5.07 | CC(C)NC(=O)CCN(C[C@H]1O[C@@H](n2cnc3c(N)ncnc32)[C@H](O)[C@@H]1O)C1CCN(Cc2nc3cc(NC(=O)C(C)(C)C)ccc3[nH]2)CC1 [Compound 33] | – |
| 37.9 ± 3.09 | CC(C)N(C[C@H]1O[C@@H](n2cnc3c(N)ncnc32)[C@H](O)[C@@H]1O)C1CC2CN(C(=O)Nc3ccc(NC(=O)C(C)(C)C)cc3)CC2C1 (some centres unmarked) [Compound 5] | IC50 (H460^WT cells): > 100 µmol/L; inhibitory activity against DOT1L^R231Q in WB assay ([1]; H3K79me2 level, H460^R231Q cells): moderate inhibitory activity |
| > 100 | COC(=O)CN(C[C@H]1O[C@@H](n2cnc3c(N)ncnc32)[C@H](O)[C@@H]1O)C1CC2CN(C(=O)Nc3ccc(NC(=O)C(C)(C)C)cc3)CC2C1 (some centres unmarked) [Compound 19] | – |
| 22.5 ± 1.81 | CC(C)(C)C(=O)Nc1ccc2nc(CN3CCC(N(CC(=O)N4CCC(O)CC4)C[C@H]4O[C@@H](n5cnc6c(N)ncnc65)[C@H](O)[C@@H]4O)CC3)[nH]c2c1 [Compound 28] | – |
| 40.1 ± 3.73 | CC(C)N(C[C@H]1O[C@@H](n2cnc3c(N)ncnc32)[C@H](O)[C@@H]1O)C1CC2CN(C(=O)Nc3ccc(C(C)(C)C)cc3)CC2C1 (some centres unmarked) [Compound 2] | IC50 (H460^WT cells): > 100 µmol/L |
| 46.1 ± 3 | CC(C)(C)C(=O)Nc1ccc2nc(CN3CCC(N(CC(=O)N4CCOCC4)C[C@H]4O[C@@H](n5cnc6c(N)ncnc65)[C@H](O)[C@@H]4O)CC3)[nH]c2c1 [Compound 30] | – |

| IC50 (H460^R231Q cells) [µmol/L] | SMILES | also measured |
| --- | --- | --- |
| 60 ± 5.84 | COc1ccc(NC(=O)N2CC3CC(N(C[C@H]4O[C@@H](n5cnc6c(N)ncnc65)[C@H](O)[C@@H]4O)C(C)C)CC3C2)cc1 (some centres unmarked) [Compound 4] | IC50 (H460^WT cells): > 100 µmol/L |
| 95.9 ± 4.26 | COc1cc(CN2CC3CC(N(C[C@H]4O[C@@H](n5cnc6c(N)ncnc65)[C@H](O)[C@@H]4O)C(C)C)CC3C2)cc(OC)c1OC (some centres unmarked) [Compound 10] | IC50 (H460^WT cells): > 100 µmol/L |
| 52.7 ± 2.99 | CC(C)(C)C(=O)Nc1ccc(NC(=O)N2CC3CC(N(CC(=O)NC4CC4)C[C@H]4O[C@@H](n5cnc6c(N)ncnc65)[C@H](O)[C@@H]4O)CC3C2)cc1 (some centres unmarked) [Compound 20] | – |
| 87.2 ± 7.63 | CC(C)N(CCC1CC2CN(C(=O)Nc3ccc(Br)cc3)CC2C1)C[C@H]1O[C@@H](n2cnc3c(N)ncnc32)[C@H](O)[C@@H]1O (some centres unmarked) [Compound 13] | – |
| > 100 | CC(C)N(CCC1CC2CN(C(=O)Nc3ccc(NC(=O)C(C)(C)C)cc3)CC2C1)C[C@H]1O[C@@H](n2cnc3c(N)ncnc32)[C@H](O)[C@@H]1O (some centres unmarked) [Compound 14] | – |
| – | CC(C)N(C[C@H]1O[C@@H](n2cnc3c(N)ncnc32)[C@H](O)[C@@H]1O)[C@H]1C[C@@H](CCc2nc3cc(C(C)(C)C)ccc3[nH]2)C1 [EPZ5676] | clearance [2]: 68 mL/min/kg; oral bioavailability (F) [2]: 0% |
| 44.6 ± 3.87 | CC(C)(C)C(=O)Nc1ccc(NC(=O)N2CC3CC(N(CC(=O)N4CCSCC4)C[C@H]4O[C@@H](n5cnc6c(N)ncnc65)[C@H](O)[C@@H]4O)CC3C2)cc1 (some centres unmarked) [Compound 22] | – |
| 55.3 ± 5.49 | COC(=O)C1CCN(CCCN(C[C@H]2O[C@@H](n3cnc4c(N)ncnc43)[C@H](O)[C@@H]2O)C2CCN(Cc3nc4cc(NC(=O)C(C)(C)C)ccc4[nH]3)CC2)CC1 [Compound 40] | – |
| 59.4 ± 4.38 | CC(C)(C)C(=O)Nc1ccc2[nH]c(CN3CCC(N(CCC(=O)N4CCS(=O)(=O)CC4)C[C@H]4O[C@@H](n5cnc6c(N)ncnc65)[C@H](O)[C@@H]4O)CC3)nc2c1 [Compound 34] | – |
| 46.7 ± 3.7 | CC1CCN(C(=O)CN(C[C@H]2O[C@@H](n3cnc4c(N)ncnc43)[C@H](O)[C@@H]2O)C2CCN(Cc3nc4ccc(NC(=O)C(C)(C)C)cc4[nH]3)CC2)CC1 [Compound 27] | – |
| 96.6 ± 5.07 | CC(C)N(CCC1CC2CN(Cc3ccc(C#N)cc3)CC2C1)C[C@H]1O[C@@H](n2cnc3c(N)ncnc32)[C@H](O)[C@@H]1O (some centres unmarked) [Compound 16] | – |
| 32.5 ± 3.56 | COC1(OC)CCN(CCCN(C[C@H]2O[C@@H](n3cnc4c(N)ncnc43)[C@H](O)[C@@H]2O)C2CCN(Cc3nc4cc(NC(=O)C(C)(C)C)ccc4[nH]3)CC2)CC1 [Compound 41] | – |
| 38 ± 5.24 | CC(C)N(CCCNC(=O)Nc1ccc(C(C)(C)C)cc1)C[C@H]1O[C@@H](n2cc(Br)c3c(N)ncnc32)[C@H](O)[C@@H]1O [SGC0946] | H3K27me3, H3K9me2, H3K4me1 and H3K36me2 levels [3]: remained relatively unchanged; IC50 (H460^WT cells): 9.18 ± 0.11 µmol/L; TGI (H460^WT): 44.4%; IC50 (DOT1L^WT): 0.0184 µM; H3K79me2 level (WB of common histone H3 modifications) ([1]; H460^R231Q cells, Fig. 7): decrease; TGI (H460^R231Q): 26.5% |
| 85.8 ± 6.87 | COc1ccc(CN2CC3CC(N(C[C@H]4O[C@@H](n5cnc6c(N)ncnc65)[C@H](O)[C@@H]4O)C(C)C)CC3C2)cc1Br (some centres unmarked) [Compound 8] | IC50 (H460^WT cells): > 100 µmol/L |
| 8.76 ± 0.61 | CC(C)(C)C(=O)Nc1ccc2[nH]c(CN3CCC(N(CCCN4CCC(O)CC4)C[C@H]4O[C@@H](n5cnc6c(N)ncnc65)[C@H](O)[C@@H]4O)CC3)nc2c1 [Compound 36] | H3K79me2 level mediated by DOT1L^R231Q ([1]; 5 μmol/L, WB): significantly reduced |
| > 100 | CC(C)(C)C(=O)Nc1ccc2nc(CN3CCC(N(CC(=O)NCc4ccco4)C[C@H]4O[C@@H](n5cnc6c(N)ncnc65)[C@H](O)[C@@H]4O)CC3)[nH]c2c1 [Compound 31] | – |
| 34.8 ± 1.92 | CN(C[C@H]1O[C@@H](n2cnc3c(N)ncnc32)[C@H](O)[C@@H]1O)C1CCN(Cc2nc3cc(NC(=O)C(C)(C)C)ccc3[nH]2)CC1 [Compound 23] | – |
| 72.5 ± 4.5 | CN(C)C(=O)CN(C[C@H]1O[C@@H](n2cnc3c(N)ncnc32)[C@H](O)[C@@H]1O)C1CC2CN(C(=O)Nc3ccc(NC(=O)C(C)(C)C)cc3)CC2C1 (some centres unmarked) [Compound 21] | – |
| 29.2 ± 1.63 | CCN1CCN(C(=O)CN(C[C@H]2O[C@@H](n3cnc4c(N)ncnc43)[C@H](O)[C@@H]2O)C2CCN(Cc3nc4ccc(NC(=O)C(C)(C)C)cc4[nH]3)CC2)CC1 [Compound 29] | – |
